HIV Env fusion: inhibitors of HIV-1 Env-driven cell-cell fusion, primary screen, HeLa-JRFL effector, CEM21 target cells, luciferase | inhibition, % at 12.3 µM | AID 651610, 2012 | actives 1.1% (n = 360,000);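 active means mean replicate inhibition score of at least 50 and every replicate individually at or above 50; inconclusive means only one of the two criteria met; inactive means mean below 50 and not all replicates reaching 50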
Cneo AK release: Cryptococcus neoformans cell lysis inducers, primary screen, AK release luminescence, single concentration | lysis activity, % at 15 µM | actives 0.2% (n = 360,000) | AID 651654, 2012 | C. neoformans lysis, adenylate kinase release luminescence, 4 h; normalised: neutral wells 0, clomiphene wells 100;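 active means mean lysis activity across replicates of at least 80%, whatever share of replicates individually reach that level; inactive means mean lysis activity below 80%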
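Material: C. neoformans cells; Schedule: 4 h static compound exposure, 37 °C, read 1 h post-reagent; Measured by: adenylate kinase release luminescence; Read-out: signal increase indicating cell lysis; Controls: Clomiphene as positive lysis control.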
dFosB act: activators of delta FosB homodimer, primary screen, biochemical, fluorescence polarization, TAMRA-CDK5 oligo, single point; Protein FosB (Mus musculus), P13346; purified delta FosB; percent of positive-control signal above neutral wells; activation, % at 25 µM; actives 0.99% (n = 340,000); AID 493131, 2011;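 active means mean activation above about 17%, with every replicate also reaching it, limit read from the data, passing the limit was not always enough; inconclusive means only one of the two conditions met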
PAX8 reporter: inhibitors of PAX8-driven TPO luciferase reporter, primary screen, RMG-I cells, single concentration | SteadyGlo, 24 h | actives 1.2% (n = 360,000) | AID 652154, 2013 | inhibition, % at 12.6 µM;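 active means mean replicate inhibition at least 60% with every replicate also reaching 60%; inconclusive means only one of the two criteria is met; inactive means mean below 60% and not all replicates reaching 60%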;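 further: luciferase light reporting Pax8 driven TPO promoter activity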
INS-1E GSIS act: GLuc luminescence reporter in INS-1E cells, primary screen for activators of glucose-dependent secretion of insulin; AID 743287, 2014; actives 0.61% (n = 370,000); INS-1E GLuc reporter insulin secretion, 2-3 h; activation, % at 16.6 µM;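 active means lowest replicate activation of at least 40%, so every replicate reaches that level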
CDK5 p35 inh: inhibitors of human CDK5/p35 kinase, primary screen, biochemical, single concentration; Cyclin-dependent kinase 5 (Homo sapiens) + Cyclin-dependent kinase 5 activator 1 (Homo …; Recombinant CDK5/p35, ADP-Glo luminescence, 60 min; inhibition, % at 10 µM; actives 0.01% (n = 330,000); AID 488839, 2010;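 active means highest replicate inhibition of at least 50% and at least 75% of replicates reaching 50%; inconclusive means only one of the two criteria met; inactive means both criteria failed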
Target sequence (Q00535 whole entry, looked up): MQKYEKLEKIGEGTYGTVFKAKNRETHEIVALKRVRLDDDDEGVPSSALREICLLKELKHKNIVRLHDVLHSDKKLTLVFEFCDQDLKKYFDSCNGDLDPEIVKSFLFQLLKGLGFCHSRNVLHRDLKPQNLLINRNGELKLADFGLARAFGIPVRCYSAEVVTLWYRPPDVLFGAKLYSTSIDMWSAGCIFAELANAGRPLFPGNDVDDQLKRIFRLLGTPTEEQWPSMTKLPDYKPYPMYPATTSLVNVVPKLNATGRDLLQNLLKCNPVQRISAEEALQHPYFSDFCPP
Target sequence (Q15078 whole entry, looked up): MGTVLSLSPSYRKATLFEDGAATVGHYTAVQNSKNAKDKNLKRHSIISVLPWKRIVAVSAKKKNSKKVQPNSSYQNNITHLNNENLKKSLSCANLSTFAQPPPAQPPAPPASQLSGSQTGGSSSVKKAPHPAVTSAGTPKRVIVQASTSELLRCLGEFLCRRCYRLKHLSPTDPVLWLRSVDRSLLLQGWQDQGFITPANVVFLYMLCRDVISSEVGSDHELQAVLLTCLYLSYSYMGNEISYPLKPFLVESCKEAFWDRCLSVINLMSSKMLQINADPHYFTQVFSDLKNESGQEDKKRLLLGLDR
Numbers stand for hits; n = inactive; u = inconclusive; x = not tested or not shown; [ ] = another dose, or the depositor's remark. Sampled rows, rich in hits. Any-hit rate of the full collection: about 2.9%.

SMILES	HIV Env fusion	Cneo AK release	dFosB act	PAX8 reporter	INS-1E GSIS act	CDK5 p35 inh
COc1ccccc1C#Cc1ccc2c(c1)O[C@@H](CN(C)Cc1ccncc1)[C@@H](C)CN([C@H](C)CO)S2(=O)=O	u	n	x	n	x	x
COc1ccc(S(=O)(=O)Nc2ccc3c(c2)C(=O)N([C@@H](C)CO)C[C@H](C)[C@H](CN(C)Cc2ccncc2)OCCCC[C@@H](C)O3)cc1	n	n	x	n	n	x
CC(C)NC(=O)Nc1cccc2c1O[C@H](CN(C)S(C)(=O)=O)[C@@H](C)CN(C)C2=O	x	x	x	x	n	x
COc1ccc(-n2c(-c3ccc(Br)cc3)c[n+]3c2CCCCC3)cc1	n	n	n	84	n	n
Cc1cnc(NC(=O)CN2CCN(c3ccccn3)CC2)s1	n	n	n	68.1	n	n
Oc1ccc(Br)cc1/C=N/Nc1ncc(-c2ccccc2)cn1	n	x	30	n	x	n
CSc1ccccc1C(=O)OCC(=O)Nc1cccnc1Cl	x	n	n	n	43.4	n
Cc1noc(C)c1NC(=O)N(C)C[C@@H]1Oc2ccc(NS(C)(=O)=O)cc2C(=O)N([C@@H](C)CO)C[C@H]1C	x	n	x	x	n	x
CC(C)(C)N1C(=O)[C@H]2[C@@H](c3ccc(Br)cc3)N3C(=O)N(c4cccc(Cl)c4)C(=O)[C@@]3(Cc3ccccc3)[C@H]2C1=O	n	n	n	n	n	n
Cc1noc(C)c1S(=O)(=O)N(C)C[C@H]1OCCCC[C@@H](C)Oc2ccc(NC(=O)Nc3ccc4c(c3)OCO4)cc2C(=O)N([C@@H](C)CO)C[C@H]1C	n	n	x	n	n	x
CCN(CCN(C)C)C(=O)c1ccc2c(c1NCCO)C(=O)c1ccccc1C2=O	n	x	20	n	n	n
CN(C)C(=O)c1cccc(-c2ccc([C@H]3[C@H]4CN(CCC(F)(F)F)CCCCN4[C@H]3CO)cc2)c1	x	n	x	n	n	x
CC(C)NC(=O)N(C)C[C@@H]1Oc2ccc(NC(=O)C3CCCCC3)cc2C(=O)N([C@H](C)CO)C[C@@H]1C	n	n	x	n	n	x
Cc1nn(C)c(C)c1CN(C)S(=O)(=O)c1ccc2ccccc2c1	72	n	n	n	x	n
CN(C[C@@H]1N[C@H](CO)[C@H]1c1ccc(C2=CCCC2)cc1)C(=O)c1ccncc1	x	n	x	n	n	x
Cc1cc(-c2ccccc2)n2nc(N)nc2n1	n	n	n	n	49	n
COc1ccc(S(=O)(=O)N(C)C[C@H]2OCc3ccccc3-c3c(n(C)c4ccccc34)C(=O)N([C@H](C)CO)C[C@H]2C)cc1	x	n	x	x	n	x
O=C1NC(c2cccc3ccccc23)Nc2ccc(Cl)cc21 (stereo not given)	n	x	n	70.9	n	n
C=CC(=O)Nc1ccc(N(C)c2ccnc(Nc3ccc(N4CCN(C)CC4)cc3)n2)cc1	n	n	50	u	n	n
CC(C)(C)n1nnnc1C(c1cccc(C#N)c1)N1CCCCCC1 (stereo not given)	94	n	n	n	x	n
CCCN(C)C[C@H]1Oc2ncc(C#CCOC)cc2C(=O)N([C@H](C)CO)C[C@H]1C	n	n	x	x	n	x
COc1ccc(NC(=O)Cn2ncc(Cl)c(Cl)c2=O)cc1S(=O)(=O)N1CCOCC1	n	n	n	83	n	n
NC(=S)N/N=C/c1ccc(-c2cc(Cl)ccc2Cl)o1	x	111	n	x	n	n
CC(=O)O[C@@H]1[C@H]2[C@@H](C[C@@H](C)[C@@H]3C=CC(=O)[C@@]13C)OC(=O)[C@@H]2C	n	n	n	n	n	n
COc1ccccc1NC(=O)N[C@@H]1C=C[C@H](CC(=O)NCc2ccc(Cl)c(Cl)c2)O[C@@H]1CO	74.1[16.7 µM]	n	x	n	n	x
SMILES	HIV Env fusion	Cneo AK release	dFosB act	PAX8 reporter	INS-1E GSIS act	CDK5 p35 inh
Cc1cc2c(=Cc3ccc(N(C)C)cc3)c3ccccc3n2[n+]1C	n	x	99.9	x	n	n
Cc1cc(C)c2sc(NNC(=O)c3ccc(S(=O)(=O)N4CCc5ccccc5C4)cc3)nc2c1	n	n	n	99.2	x	n
CN1CCN(C(=O)C[C@@H]2CC[C@H]3[C@H](COc4ccc(NC(=O)c5ccc(F)c(F)c5)cc4C(=O)N3C)O2)CC1	n	n	x	n	n	x
CN1[C@H](CO)[C@@H]2c3ccccc3N(C(=O)C3CCOCC3)C[C@@H]21	x	n	x	n	n	x
CCCCNC(=O)c1sc2nc(C)cc(COC)c2c1-n1cccc1	n	n	n	n	x	n
Cc1cccc(C)c1NC(=O)NC1CCc2ccccc21 (stereo not given)	n	n	n	n	119.3	n
Cn1c(COc2ccccc2O)[n+](C)c2ccccc21	n	n	n	n	n	n
COc1cc(CNCCc2ccccc2)cc(Cl)c1OCc1ccccc1	n	n	n	n	122.2	n

High-throughput results as filed in PubChem.
